Assay: Toxicity liver stage against HepG2, at 10uM
Type: cell-based
Set-up: test concentration 10 uM, cell line HepG2-A16-CD81EGFP
Conditions: human, HepG2-A16-CD81EGFP cells; read-out: INHIBITION
Summary of the method: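 Uninfected HepG2-A16-CD81EGFP cells, 3 × 10^3 per well, 1536-well, plated on prespotted compound at 10 μM final, parasite-free screening media added to match infected plates; puromycin 10 μM positive, DMSO 0.5% negative; run in parallel with 48 h PbLuc assay at 37 °C, 5% CO2; viability by CellTiter-Glo luminescence, normalized to controls.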
O=C(c1cc(CC2(NCc3ccccc3)COC2)no1)N1CCCCC1 gave a cytotoxicity at 10 µM of 1.14%.
Work on CCCn1cnc2c1CN(S(=O)(=O)Cc1ccccc1)[C@H](C(=O)OC)C2 yielded a cytotoxicity at 10 µM of -4.84%.
With Cc1ccc(-c2cn3c(n2)CO[C@@H](CNCc2nccn2C)C3)cc1 the cytotoxicity at 10 µM was -10.6%.
In the case of CS(=O)(=O)c1ccc2c(c1)nc1n2[C@@H](CNCc2cccnc2)COC1, the cytotoxicity at 10 µM was -2.68%.
CN1C[C@@H]2CN(C(=O)C3CC=CC3)C[C@@H]2C1=O gave a cytotoxicity at 10 µM of -114%.
CC(C)C(=O)N1CCc2nc(C(=O)Nc3cccnc3)sc2CC1 gave a cytotoxicity at 10 µM of 12.5%.
With O=C(C1CCOCC1)N1C[C@H](OCc2cccnc2)[C@H]2COC[C@H]21 the cytotoxicity at 10 µM was 1.99%.
For CCN1C(=O)C2(CCOCC2)c2cc(NC(=O)c3cc(C)n[nH]3)ccc21, the cytotoxicity at 10 µM was -2.49%.
Work on CCN(CC)CC1CN(Cc2c(C)noc2C)Cc2nccn2C1 (stereo not given) yielded a cytotoxicity at 10 µM of 2.37%.
With CC(=O)c1ccc(-n2ccc3nc(N4CCCC4)ncc3c2=O)cc1 the cytotoxicity at 10 µM was 1.45%.
With COCCNC(=O)c1nc(-c2ccc3cc[nH]c3c2)no1 the cytotoxicity at 10 µM was -0.208%.
Work on COc1ccccc1CNc1ncnc2c1NC(=O)CN2 yielded a cytotoxicity at 10 µM of 11.3%.
CC(=O)N1CCOC(c2c(C(=O)NC(C)(C)C)sc3ccccc23)C1 (stereo not given) showed a cytotoxicity at 10 µM of 8%.
Cc1ccc(C2CN(Cc3cccc4[nH]ccc34)CCO2)nc1 (stereo not given) gave a cytotoxicity at 10 µM of -35.6%.
Cn1ccc(C(=O)N2CCC(Cc3cnc4[nH]ccc4c3)C2)n1 (stereo not given) showed a cytotoxicity at 10 µM of -5%.
Work on O=C(Nc1ccc(-c2csnn2)cc1)N1CCCC1 yielded a cytotoxicity at 10 µM of -3.8%.
With O=C(NCCc1ccncc1)c1cccc(S(=O)(=O)NC2CC2)c1 the cytotoxicity at 10 µM was -151%.
CN(C)c1ncccc1CNC(=O)CCNc1ncccn1 gave a cytotoxicity at 10 µM of -2.22%.
For O=C(Cn1cncn1)NCC1CCN(Cc2ccccc2Cl)CC1, the cytotoxicity at 10 µM was -3.84%.
Work on NC(=O)C1CCN(c2ccc(C(=O)N3CCc4ccccc43)cn2)C1 (stereo not given) yielded a cytotoxicity at 10 µM of -1.29%.
CNC(=O)c1cccnc1NCCOc1ccccc1 gave a cytotoxicity at 10 µM of -4%.
CCOc1ccnc(N2CCCN(c3nc(C4CC4)ns3)CC2)n1 gave a cytotoxicity at 10 µM of 6.97%.
For COCCNC1(c2ccc(Cl)cc2)CCOCC1, the cytotoxicity at 10 µM was 7.06%.
Compound Cc1cc(CNC(=O)N2CCc3ccccc32)on1 has a cytotoxicity at 10 µM of -3.57%.
Compound CC(NC(=O)c1cccc(CN2CCN(C)CC2)c1)c1ccccn1 (stereo not given) has a cytotoxicity at 10 µM of -13.5%.
With CN(Cc1cc(Br)cn1C)C(=O)c1ccsc1 the cytotoxicity at 10 µM was -10%.
Work on CN(CCC#N)C(=O)CN1CCCC1c1cccs1 (stereo not given) yielded a cytotoxicity at 10 µM of -8.83%.
COCCNC(=O)c1cc(OC)ccc1Br gave a cytotoxicity at 10 µM of -4.2%.
In the case of O=C(CCCc1ccccn1)N1CCC(n2cccc2)CC1, the cytotoxicity at 10 µM was 4.59%.
Compound O=C(NCc1ccccc1CO)Nc1ccc2c(c1)CCC2 has a cytotoxicity at 10 µM of 3.09%.
For N#CCCN(CCC#N)C(=O)c1ccc(OCC2CC2)cc1, the cytotoxicity at 10 µM was -10.8%.
For O=C1CN(CCCNC(=O)Nc2ccccn2)CCN1, the cytotoxicity at 10 µM was -10.1%.
In the case of NC(=O)N1CCCC(C(=O)NCc2ccccc2OC(F)(F)F)C1 (stereo not given), the cytotoxicity at 10 µM was 1.01%.
CC(C)c1nccn1C1CCCN(C(=O)c2ccn(C)c(=O)c2)C1 (stereo not given) showed a cytotoxicity at 10 µM of 7.35%.
CCc1cnc(N2CCN(CC(=O)Nc3c(C)n[nH]c3C)CC2)s1 gave a cytotoxicity at 10 µM of -2.69%.
CCN(CC(F)(F)F)C(=O)C1CCCN(Cc2nc(C)c(C)o2)C1 (stereo not given) showed a cytotoxicity at 10 µM of -4.05%.
Compound O=C(NCCN1CCOCC1)c1cc(Cl)c2c(c1)OCCCO2 has a cytotoxicity at 10 µM of -5.29%.
Work on Cc1cccc(Nc2c(C#N)c(=O)n(C)c(=O)n2C)c1 yielded a cytotoxicity at 10 µM of -7.48%.
CC(C)Cc1ccc(C(=O)Cn2cnnc2[S+](C)[O-])cc1 (stereo not given) showed a cytotoxicity at 10 µM of -7.08%.
Work on Cc1cc(NC(=O)NCCc2ccc3c(c2)OCCO3)n(C)n1 yielded a cytotoxicity at 10 µM of -0.838%.
With CS(=O)(=O)NCC1CCCN(C(=O)Nc2ccccc2N2CCCC2)C1 (stereo not given) the cytotoxicity at 10 µM was -139%.
With CNS(=O)(=O)c1ccc(CCC(=O)NCc2cccc(OC)c2)cc1 the cytotoxicity at 10 µM was -148%.
In the case of CSc1ccc(NC(=O)NCC2CCCO2)cc1F (stereo not given), the cytotoxicity at 10 µM was -7.81%.
For COc1ccc(N(C(=O)Cc2ccc(C)nc2)C(C)C)cc1F, the cytotoxicity at 10 µM was 0.854%.
COC(=O)c1cnc(/C=C/c2ccc(C(=O)O)cc2)s1 showed a cytotoxicity at 10 µM of 2.56%.
Work on O=c1c2cccnc2cnn1CC(O)c1cccc(Cl)c1 (stereo not given) yielded a cytotoxicity at 10 µM of -10.2%.
Work on COc1c(C)cnc(CNC(=O)CCOCC(C)C)c1C yielded a cytotoxicity at 10 µM of -4.44%.
CC(C)Cn1ncc2cc(C(=O)N(C)CCc3ccccc3)cnc21 gave a cytotoxicity at 10 µM of -3.42%.
In the case of Cc1occc1C(=O)N1CCC(C(O)c2ccc(F)cc2)CC1 (stereo not given), the cytotoxicity at 10 µM was -2.69%.
For CN(c1ccc(OCc2cnc(Cl)s2)cc1)S(C)(=O)=O, the cytotoxicity at 10 µM was 0.867%.
CN1CCN(c2ccc(NC(=O)c3ccccn3)c(C(F)(F)F)c2)CC1 gave a cytotoxicity at 10 µM of 0.753%.
With OCCN1CCN(CC(O)c2cc(Cl)ccc2Cl)CC1 (stereo not given) the cytotoxicity at 10 µM was -3.03%.
Cc1ccc(NC(=O)N2CCCC(O)C2)c(Br)c1 (stereo not given) showed a cytotoxicity at 10 µM of 7.72%.
In the case of CNC(=O)c1cnc(/C=C/c2cc(OC)cc(OC)c2)s1, the cytotoxicity at 10 µM was -19.6%.
Cc1nc(C2(NCC(=O)NCCc3cccs3)CCCC2)no1 gave a cytotoxicity at 10 µM of -2.18%.

— ChEMBL document CHEMBL4513216, “Probing the Open Global Health Chemical Diversity Library for Multistage-Active Starting Points for Next-Generation Antimalarials” (ACS Infect Dis, 2020)
